Results: ChEMBL document CHEMBL1149782, “Synthesis and antifungal activity of some new 3-hydroxy-2-(1-phenyl-3-aryl-4-pyrazolyl) chromones” (2008)

Columns and labels:
Assay type in all cases: functional
[1] = system: Helminthosporium; test: Antifungal activity against Helminthosporium species at 100 ppm after 96 hrs
Summary of the method: (§1)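 Poisoned-food assay on potato dextrose agar (200 g potato per litre, boiled and filtered) with compound mixed into sterilized medium at final 100, 500 or 1000 ppm. Plates were centre-inoculated with mycelial discs from 7-day PDA cultures and incubated at 28 ± 1 °C. Colony diameter was measured at two right angles after 96 h. Inhibition = (C − T) × 100/C against compound-free control, mean of three replicates ± SD, two-way ANOVA.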

[2] = system: Helminthosporium; test: Antifungal activity against Helminthosporium species at 500 ppm after 96 hrs; summary of the method: as §1
[3] = system: Helminthosporium; test: Antifungal activity against Helminthosporium species at 1000 ppm after 96 hrs; summary of the method: as §1
[4] = system: Fusarium oxysporum; test: Antifungal activity against Fusarium oxysporum at 100 ppm after 96 hrs; summary of the method: as §1
[5] = system: Fusarium oxysporum; test: Antifungal activity against Fusarium oxysporum at 500 ppm after 96 hrs; summary of the method: as §1
[6] = system: Fusarium oxysporum; test: Antifungal activity against Fusarium oxysporum at 1000 ppm after 96 hrs; summary of the method: as §1
[7] = system: Alternaria alternata; test: Antifungal activity against Alternaria alternata at 100 ppm after 96 hrs; summary of the method: as §1
[8] = system: Alternaria alternata; test: Antifungal activity against Alternaria alternata at 500 ppm after 96 hrs; summary of the method: as §1
[9] = system: Alternaria alternata; test: Antifungal activity against Alternaria alternata at 1000 ppm after 96 hrs; summary of the method: as §1

Row | SMILES | inhibition at 100 ppm [1] [%] | inhibition at 500 ppm [2] [%] | inhibition at 1000 ppm [3] [%] | inhibition at 100 ppm [4] [%] | inhibition at 500 ppm [5] [%] | inhibition at 1000 ppm [6] [%] | inhibition at 100 ppm [7] [%] | inhibition at 500 ppm [8] [%] | inhibition at 1000 ppm [9] [%]
1 | COc1ccc(-c2nn(-c3ccccc3)cc2-c2oc3ccccc3c(=O)c2O)cc1 | 59.7 | 59.7 | 77.6 | 55.5 | 55.3 | 64.2 | 73.5 | 75.4 | 77.3
2 | O=c1c(O)c(-c2cn(-c3ccccc3)nc2-c2ccccc2)oc2ccccc12 | 31 | 50.5 | 71.2 | 33.9 | 39.2 | 51.7 | 15 | 41.5 | 52.8
3 | Cc1ccc(-c2nn(-c3ccccc3)cc2-c2oc3ccccc3c(=O)c2O)cc1 | 73.8 | 73.8 | 76.1 | 50 | 51.4 | 55.7 | 60 | 61.8 | 61.8
4 | O=c1c(O)c(-c2cn(-c3ccccc3)nc2-c2ccc(F)cc2)oc2ccccc12 | 12.3 | 28.7 | 58.6 | 8.9 | 8.9 | 16 | 30.1 | 43.3 | 50.9
5 | O=c1c(O)c(-c2cn(-c3ccccc3)nc2-c2ccc([N+](=O)[O-])cc2)oc2ccccc12 | 1.31 | 1.31 | 14.4 | 8.57 | 11.4 | 14.2 | 0 | 16.1 | 16.1
6 | O=c1c(O)c(-c2cn(-c3ccccc3)nc2-c2ccc(Br)cc2)oc2ccccc12 | 39 | 39.2 | 39.2 | 34.2 | 35.7 | 41.4 | 25.4 | 29 | 34.5
7 | O=c1c(O)c(-c2cn(-c3ccccc3)nc2-c2ccc(Cl)cc2)oc2ccccc12 | 0 | 1.19 | 21.4 | 0 | 0 | 0 | 0 | 38.2 | 38.2
8 | C[C@@H]1C[C@@H]([C@H](O)CC2CC(=O)NC(=O)C2)C(=O)[C@@H](C)C1 [CYCLOHEXIMIDE] | 38.5 | 41.5 | 50 | 39.2 | 43.4 | 50.2 | 40.2 | 45.5 | 50.6
